# Active and inactive are the calls of the source. The rule behind the calls is not given here.
# Assays:
# [1] = system: Radical scavenging activity; experiment: Antioxidant activity assessed as DPPH free radical scavenging activity by spectroscopic analysis; assay type: functional
# Liver microsome = experiment: Antioxidant activity against tert-butylhydroperoxide-induced lipid peroxidation in rat liver microsomes after 20 mins by TBARS method; assay type: functional
# Procedure, shortened: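 Kept on ice, then peroxidation started with tert-butylhydroperoxide (1 mM) and run 37 °C, 20 min. Stopped with BHT, then TCA/TBA at 85 °C for 20 min. TBARS read as A535−A600. IC50 is the mean of 3 independent trials.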
# [2] = Octanol-water partition coefficient, logKOW of the compound; assay type: physicochemical; details: read-out: log KOW
# HL-60 [3] = experiment: Cytotoxicity against human HL60 cells assessed as reduction of cell viability at 100 uM after 24 hrs by trypan blue dye exclusion test; assay type: cell-based; details: hl-60, 24 h
# Procedure, shortened: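 HL60 cells at 1.0 × 10⁶/well exposed to compound (100 μM, 1% DMSO final) for 24 h at 37 °C, 5% CO2. Cells pelleted and resuspended in PBS(−). Viable cells counted by trypan blue exclusion on an automated counter.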
# HL-60 [4] = experiment: Antioxidant activity in human HL60 cells assessed as reduction of H2O2-induced intracellular oxidative stress at 10 uM after 1 hr using DCFH-DA by FACS analysis; assay type: functional, cell-based
# Procedure, shortened: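 HL60 cells (RPMI-1640, 5% heat-inactivated FBS, 37 °C, 5% CO2) at 1.0 × 10⁶/well loaded with DCFH-DA (10 μM, 15 min), washed, then pretreated 1 h with compound (10 μM, 1% DMSO final). H2O2 (200 μM) added for 1 h; water for controls. Fluorescence (ex 488/em 530 nm) measured by flow cytometry on about 10,000 cells per sample.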
IC50 (Liver microsome) [µM],logP [2],SMILES,Activity [1] [×10³ /M/s],Activity (HL-60 [3]),Activity (HL-60 [4])
300,0.7,O=C1Cc2cc(O)ccc2N1,9.2,Non-toxic,Active
240,1.07,O=C(CC1(O)C(=O)Nc2ccc(O)cc21)c1ccccc1 (stereo not given),1.9,Non-toxic,Active
150,1.91,N#Cc1ccc(C(=O)CC2(O)C(=O)Nc3ccc(O)cc32)cc1 (stereo not given),1.7,Toxic,Active
> 300,0.44,CC(=O)CC1(O)C(=O)Nc2ccc(O)cc21 (stereo not given),0.74,Non-toxic,inactive
95,1.93,O=C(CC1(O)C(=O)Nc2ccc(O)cc21)c1ccc(F)cc1 (stereo not given),1.5,Toxic,Active

# Second part, the compound before the results:
SMILES,IC50 (Liver microsome) [µM],logP [2],Activity [1] [×10³ /M/s],Activity (HL-60 [3]),Activity (HL-60 [4])
O=C(CC1(O)C(=O)Nc2ccc(O)cc21)c1ccc(Cl)cc1 (stereo not given),120,2.45,2.4,Toxic,Active
O=C(CC1(O)C(=O)Nc2ccc(O)cc21)c1ccc(C(F)(F)F)cc1 (stereo not given),80,2.89,1.6,–,Active
Cc1ccc(C(=O)CC2(O)C(=O)Nc3ccc(O)cc32)cc1 (stereo not given),160,2.2,1.8,Non-toxic,Active
Oc1nc(O)c2nc(O)[nH]c2n1 [URIC ACID],> 300,–,0.63,–,inactive
O=C(CC1(O)C(=O)Nc2ccc(O)cc21)c1ccc([N+](=O)[O-])cc1 (stereo not given),40,1.85,2.5,–,Active
O=C(CC1(O)C(=O)Nc2ccc(O)cc21)c1ccc(I)cc1 (stereo not given),55,2.81,2.2,–,Active
COc1ccc(C(=O)CC2(O)C(=O)Nc3ccc(O)cc32)cc1 (stereo not given),225,1.74,1.5,Non-toxic,Active
O=C(CC1(O)C(=O)Nc2ccc(O)cc21)c1ccc(Br)cc1 (stereo not given),75,2.55,1.2,Toxic,Active
